Measurements reported in ChEMBL document CHEMBL4325827, “Bifidenone: Structure-Activity Relationship and Advanced Preclinical Candidate” (J Med Chem, 2018).

Legend:
[1] = Toxicity in Crl:NU(NCr)-Foxn1 nu mouse xenografted with human […] cells assessed as maximum body weight loss at 40 mg/kg, ip qd administered for 3 consecutive days followed by 2 days of rest for 3 cycles measured after 7 days post dose relative to control; assay type: organism-based; conditions: in vivo, 168 h
Method in brief: (§1)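 Female athymic nude mice bearing subcutaneous xenografts, started from cultured cells (NCI-H460, Calu-6, NCI-H69, LOX-IMVI) or from serially passaged tumour fragments (NCI-H522). Mice were grouped into vehicle and treatment arms at tumour volumes of about 75-200 mm3. Dosing was ip at 5-10 mL/kg in 22% ethanol, 38% PEG400, 40% 20 mM Na citrate pH 5.0. Caliper volumes were taken as (length × width2)/2. Treated and control delta weights were median tumour weight minus staging-day median.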

EKVX = assay: Antiproliferative activity against taxane-resistant human EKVX cells after 72 hrs by CellTiter 96 aqueous nonradioactive cell proliferation assay; assay type: functional, cell-based
[2] = Plasma concentration in Crl:NU(NCr)-Foxn1 nu mouse xenografted with human NCI-H460 cells at 40 mg/kg, ip injected via vehicle solution measured at 1 hr post injection by LC-MS analysis; assay type: ADME, organism-based; conditions: in vivo
Method in brief: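 Male Nu/Nu mice, some bearing NCI-H460 or LOX-IMVI xenografts, given a single ip dose at 3 mL/kg. Organic vehicle components were dissolved first, with the aqueous part added gradually. Mice were euthanized at 1 h or 3 h. Cardiac blood was taken into NaEDTA/NaF plasma separator tubes. Quantification used loratadine internal standard against a spiked blank-plasma curve. Tumours were run as duplicate ~200 mg samples homogenized in 3% SDS and extracted twice with ethyl acetate, assuming 1 g tissue = 1 mL.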

[3] = Toxicity in Crl:NU(NCr)-Foxn1 nu mouse xenografted with human […] cells assessed as mortality at 50 mg/kg, ip qd administered for 3 consecutive days followed by 2 days of rest for 3 cycles; assay type: organism-based; conditions: in vivo, 48 h
Method in brief: (§2)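 Female athymic nude mice bearing subcutaneous NCI-H522 xenografts started from tumor fragments kept by continuous in vivo passage. Mice were grouped once tumors reached about 75-200 mm3. Dosing was ip at 5-10 mL/kg in 22% ethanol, 38% PEG400, 40% 20 mM Na citrate pH 5.0. Deaths per group were recorded with maximum mean bodyweight loss.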

HCT-15 [4] = assay: Potency index, ratio of paclitaxel IC50 to compound IC50 for taxane-resistant human HCT15 cells after 72 hrs by CellTiter 96 aqueous nonradioactive cell proliferation assay; assay type: functional
LOX IMVI = assay: Antitumor activity against human LOXIMVI cells xenografted in Crl:NU(NCr)-Foxn1 nu mouse assessed as tumor growth inhibition at 30 mg/kg, ip qd for 7 consecutive days relative to control; assay type: functional; conditions: read-out: TGI; method in brief: as §1
[5] = Toxicity in Crl:NU(NCr)-Foxn1 nu mouse xenografted with human […] cells assessed as mortality at 60 mg/kg, ip qd administered for 3 consecutive days followed by 2 days of rest for 3 cycles; assay type: organism-based; conditions: in vivo, 48 h; method in brief: as §2
[6] = Toxicity in Crl:NU(NCr)-Foxn1 nu mouse xenografted with human NCI-H460 cells assessed as mortality at 60 mg/kg, ip qd administered for 3 consecutive days followed by 2 days of rest for 3 cycles; assay type: organism-based; conditions: in vivo, 48 h
Method in brief: (§3)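 Female athymic nude mice bearing subcutaneous xenografts started from cultured human tumor cells. Mice were split into vehicle and treatment groups once tumors reached about 75-200 mm3. Dosing was ip at 5-10 mL/kg in 22% ethanol, 38% PEG400, 40% 20 mM Na citrate pH 5.0. Deaths per group were recorded alongside maximum mean bodyweight loss.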

[7] = Toxicity in Crl:NU(NCr)-Foxn1 nu mouse xenografted with human LOX-IMVI cells assessed as mortality at 40 mg/kg, ip qd administered for 5 consecutive days; assay type: organism-based; conditions: in vivo; method in brief: as §3
[8] = Toxicity in Crl:NU(NCr)-Foxn1 nu mouse xenografted with human […] cells assessed as maximum body weight loss at 60 mg/kg, ip qd administered for 3 consecutive days followed by 2 days of rest for 3 cycles measured after 3 days post dose relative to control; assay type: organism-based; conditions: in vivo, 72 h; method in brief: as §1
OVCAR-4 [9] = assay: Potency index, ratio of paclitaxel IC50 to compound IC50 for taxane-resistant human OVCAR4 cells after 72 hrs by CellTiter 96 aqueous nonradioactive cell proliferation assay; assay type: functional
ACHN = assay: Potency index, ratio of paclitaxel IC50 to compound IC50 for taxane-resistant human ACHN cells after 72 hrs by CellTiter 96 aqueous nonradioactive cell proliferation assay; assay type: functional
Calu-6 = assay: Antitumor activity against human Calu6 cells xenografted in Crl:NU(NCr)-Foxn1 nu mouse assessed as tumor growth inhibition at 60 mg/kg, ip qd administered for 3 consecutive days followed by 2 days of rest for 4 cycles relative to control; assay type: functional; conditions: Calu-6, ip, 48 h, read-out: TGI; method in brief: as §1
[10] = Toxicity in Crl:NU(NCr)-Foxn1 nu mouse xenografted with human Calu6 cells assessed as maximum body weight loss at 50 mg/kg, ip qd administered for 3 consecutive days followed by 2 days of rest for 4 cycles measured after 17 days post dose relative to control; assay type: organism-based; conditions: in vivo, 408 h; method in brief: as §1
OVCAR-4 [11] = assay: Antiproliferative activity against taxane-resistant human OVCAR4 cells after 72 hrs by CellTiter 96 aqueous nonradioactive cell proliferation assay; assay type: functional, cell-based; conditions: OVCAR-4, 72 h
Method in brief: (§4)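 Antiproliferation in cultured tumour cells, at least 3 replicate wells per concentration per experiment. NCI-H460 came from ATCC. M14, NCI/ADR-RES, OVCAR-4, HCT-15, ACHN and SF-295 came from the National Cancer Institute. IC50 reported from single experiments where no SD is given.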

NCI-H460 [12] = assay: Antitumor activity against human NCI-H460 cells xenografted in Crl:NU(NCr)-Foxn1 nu mouse assessed as tumor growth inhibition at 60 mg/kg, ip qd administered for 3 consecutive days followed by 2 days of rest for 3 cycles relative to control; assay type: functional; conditions: 48 h, read-out: TGI; method in brief: as §1
[13] = Toxicity in Crl:NU(NCr)-Foxn1 nu mouse xenografted with human LOX-IMVI cells assessed as mortality at 30 mg/kg, ip qd administered for 7 consecutive days; assay type: organism-based; conditions: in vivo; method in brief: as §3
HCT-15 [14] = assay: Antiproliferative activity against taxane-resistant human HCT15 cells after 72 hrs by CellTiter 96 aqueous nonradioactive cell proliferation assay; assay type: functional, cell-based; conditions: HCT-15, 72 h; method in brief: as §4
[15] = Toxicity in Crl:NU(NCr)-Foxn1 nu mouse xenografted with human NCI-H69 cells assessed as mortality at 60 mg/kg, ip dosed on day 1 followed by 4 days rest and subsequently dosed at 60 mg/kg, ip qd administered for 3 consecutive days followed by 2 days of rest for 2 cycles; assay type: organism-based; conditions: in vivo; method in brief: as §3
NCI-H522 = assay: Antitumor activity against human NCI-H522 cells xenografted in Crl:NU(NCr)-Foxn1 nu mouse assessed as tumor growth inhibition at 40 mg/kg, ip qd administered for 3 consecutive days followed by 2 days of rest for 3 cycles relative to control; assay type: functional; conditions: 48 h, read-out: TGI; method in brief: as §1
NCI-H460 [16] = assay: Antitumor activity against human NCI-H460 cells xenografted in Crl:NU(NCr)-Foxn1 nu mouse assessed as tumor growth inhibition at 40 mg/kg, ip qd administered for 3 consecutive days followed by 2 days of rest for 3 cycles relative to control; assay type: functional; conditions: 48 h, read-out: TGI; method in brief: as §1

C=CC[C@H]1C[C@]2([C@H](C)Cc3cc(O)c(OC)cc3F)OCOC2=CC1=O
Activity [1]: 3% | IC50 (EKVX): 7 nM | Drug uptake [2]: Active | Activity [3]: Non-Toxic | Ratio IC50 (HCT-15 [4]): 14 | inhibition in vivo at 30 mg/kg (LOX IMVI): 63% | Activity [5]: Non-Toxic | Activity [6]: Non-Toxic | Activity [7]: Non-Toxic | Activity [8]: 9% | Ratio IC50 (OVCAR-4 [9]): >75 | Ratio IC50 (ACHN): 7 | inhibition in vivo at 60 mg/kg (Calu-6): 63% | Activity [10]: 4% | IC50 (OVCAR-4 [11]): 8 nM | inhibition in vivo at 60 mg/kg (NCI-H460 [12]): 67% | Activity [13]: Non-Toxic | IC50 (HCT-15 [14]): 14 nM | Activity [15]: Non-Toxic | inhibition in vivo at 40 mg/kg (NCI-H522): 54% | inhibition in vivo at 40 mg/kg (NCI-H460 [16]): 71%
